# From ChEMBL document CHEMBL2384977, “Synthesis and biological evaluation of novel styryl benzimidazole derivatives as probes for imaging of neurofibrillary tangles in Alzheimer's disease” (Bioorg Med Chem, 2013)
# Assays:
# Intestine [1] = test: Biodistribution in ddY mouse intestine at 13.2 to 20.6 kBq, iv measured at 60 mins by gamma counting analysis; type: ADME, organism-based; conditions: in vivo, 1 h
# Method in brief: (§1)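 Male ddY mice, 5 weeks old, received the 125I-labelled tracer (13.2–20.6 kBq) intravenously in the tail vein, in 100 µL saline containing ethanol. Animals were sacrificed at 2, 10, 30 and 60 min. Tissue radioactivity is expressed as %ID/g, mean (SD) of 5 animals.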
# Spleen [2] = test: Biodistribution in ddY mouse spleen at 13.2 to 20.6 kBq, iv measured at 60 mins by gamma counting analysis; type: ADME, organism-based; conditions: in vivo, 1 h; method in brief: as §1
# Pancreas [3] = test: Biodistribution in ddY mouse pancreas at 13.2 to 20.6 kBq, iv measured at 60 mins by gamma counting analysis; type: ADME, organism-based; conditions: in vivo, 1 h; method in brief: as §1
# Heart [4] = test: Biodistribution in ddY mouse heart at 13.2 to 20.6 kBq, iv measured at 60 mins by gamma counting analysis; type: ADME, organism-based; conditions: in vivo, 1 h; method in brief: as §1
# Lung [5] = test: Biodistribution in ddY mouse lung at 13.2 to 20.6 kBq, iv measured at 60 mins by gamma counting analysis; type: ADME, organism-based; conditions: in vivo, 1 h; method in brief: as §1
# Stomach [6] = test: Biodistribution in ddY mouse stomach at 13.2 to 20.6 kBq, iv measured per organ at 60 mins by gamma counting analysis; type: ADME, organism-based; conditions: in vivo, 1 h
# Method in brief: (§2)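 Male ddY mice, 5 weeks old, were injected in the tail vein with the 125I tracer (13.2–20.6 kBq) in 100 µL saline containing ethanol. Sacrifice at 2, 10, 30 and 60 min. Stomach radioactivity is expressed as %ID per whole organ, mean (SD) of 5 animals.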
# Brain [7] = test: Biodistribution in ddY mouse brain at 13.2 to 20.6 kBq, iv measured at 60 mins by gamma counting analysis; type: ADME, organism-based; conditions: in vivo, 1 h; method in brief: as §1
# Blood [8] = test: Biodistribution in ddY mouse blood at 13.2 to 20.6 kBq, iv measured at 60 mins by gamma counting analysis; type: ADME, organism-based; conditions: in vivo, 1 h; method in brief: as §1
# Liver [9] = test: Biodistribution in ddY mouse liver at 13.2 to 20.6 kBq, iv measured at 10 mins by gamma counting analysis; type: ADME, organism-based; conditions: in vivo; method in brief: as §1
# Kidney [10] = test: Biodistribution in ddY mouse kidney at 13.2 to 20.6 kBq, iv measured at 10 mins by gamma counting analysis; type: ADME, organism-based; conditions: in vivo; method in brief: as §1
# Intestine [11] = test: Biodistribution in ddY mouse intestine at 13.2 to 20.6 kBq, iv measured at 10 mins by gamma counting analysis; type: ADME, organism-based; conditions: in vivo; method in brief: as §1
# Spleen [12] = test: Biodistribution in ddY mouse spleen at 13.2 to 20.6 kBq, iv measured at 10 mins by gamma counting analysis; type: ADME, organism-based; conditions: in vivo; method in brief: as §1
# Pancreas [13] = test: Biodistribution in ddY mouse pancreas at 13.2 to 20.6 kBq, iv measured at 10 mins by gamma counting analysis; type: ADME, organism-based; conditions: in vivo; method in brief: as §1
# Heart [14] = test: Biodistribution in ddY mouse heart at 13.2 to 20.6 kBq, iv measured at 10 mins by gamma counting analysis; type: ADME, organism-based; conditions: in vivo; method in brief: as §1
# Lung [15] = test: Biodistribution in ddY mouse lung at 13.2 to 20.6 kBq, iv measured at 10 mins by gamma counting analysis; type: ADME, organism-based; conditions: in vivo; method in brief: as §1
# Stomach [16] = test: Biodistribution in ddY mouse stomach at 13.2 to 20.6 kBq, iv measured per organ at 10 mins by gamma counting analysis; type: ADME, organism-based; conditions: in vivo; method in brief: as §2
# Brain [17] = test: Biodistribution in ddY mouse brain at 13.2 to 20.6 kBq, iv measured at 10 mins by gamma counting analysis; type: ADME, organism-based; conditions: in vivo; method in brief: as §1
# Blood [18] = test: Biodistribution in ddY mouse blood at 13.2 to 20.6 kBq, iv measured at 10 mins by gamma counting analysis; type: ADME, organism-based; conditions: in vivo; method in brief: as §1
# Liver [19] = test: Biodistribution in ddY mouse liver at 13.2 to 20.6 kBq, iv measured at 30 mins by gamma counting analysis; type: ADME, organism-based; conditions: in vivo, 0.5 h; method in brief: as §1
# Kidney [20] = test: Biodistribution in ddY mouse kidney at 13.2 to 20.6 kBq, iv measured at 30 mins by gamma counting analysis; type: ADME, organism-based; conditions: in vivo, 0.5 h; method in brief: as §1
# Intestine [21] = test: Biodistribution in ddY mouse intestine at 13.2 to 20.6 kBq, iv measured at 30 mins by gamma counting analysis; type: ADME, organism-based; conditions: in vivo, 0.5 h; method in brief: as §1
# Spleen [22] = test: Biodistribution in ddY mouse spleen at 13.2 to 20.6 kBq, iv measured at 30 mins by gamma counting analysis; type: ADME, organism-based; conditions: in vivo, 0.5 h; method in brief: as §1
# Pancreas [23] = test: Biodistribution in ddY mouse pancreas at 13.2 to 20.6 kBq, iv measured at 30 mins by gamma counting analysis; type: ADME, organism-based; conditions: in vivo, 0.5 h; method in brief: as §1
# Heart [24] = test: Biodistribution in ddY mouse heart at 13.2 to 20.6 kBq, iv measured at 30 mins by gamma counting analysis; type: ADME, organism-based; conditions: in vivo, 0.5 h; method in brief: as §1
# Lung [25] = test: Biodistribution in ddY mouse lung at 13.2 to 20.6 kBq, iv measured at 30 mins by gamma counting analysis; type: ADME, organism-based; conditions: in vivo, 0.5 h; method in brief: as §1
# Stomach [26] = test: Biodistribution in ddY mouse stomach at 13.2 to 20.6 kBq, iv measured per organ at 30 mins by gamma counting analysis; type: ADME, organism-based; conditions: in vivo, 0.5 h; method in brief: as §2
# Brain [27] = test: Biodistribution in ddY mouse brain at 13.2 to 20.6 kBq, iv measured at 30 mins by gamma counting analysis; type: ADME, organism-based; conditions: in vivo, 0.5 h; method in brief: as §1
# Blood [28] = test: Biodistribution in ddY mouse blood at 13.2 to 20.6 kBq, iv measured at 30 mins by gamma counting analysis; type: ADME, organism-based; conditions: in vivo, 0.5 h; method in brief: as §1
# Liver [29] = test: Biodistribution in ddY mouse liver at 13.2 to 20.6 kBq, iv measured at 60 mins by gamma counting analysis; type: ADME, organism-based; conditions: in vivo, 1 h; method in brief: as §1
# Kidney [30] = test: Biodistribution in ddY mouse kidney at 13.2 to 20.6 kBq, iv measured at 60 mins by gamma counting analysis; type: ADME, organism-based; conditions: in vivo, 1 h; method in brief: as §1
# [31] = 1-Octanol-PBS buffer partition coefficient, log P of the compound at 0.37 MBq after 2 mins by gamma counting analysis; type: physicochemical
# Brain [32] = test: Ratio of drug level in ddY mouse brain at 13.2 to 20.6 kBq, iv measured at 2 mins to drug level in ddY mouse brain at 13.2 to 20.6 kBq, iv measured at 60 mins; type: ADME, organism-based; conditions: in vivo
# Method in brief: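 Tail-vein injection of the 125I tracer (13.2–20.6 kBq, saline with ethanol) into male 5-week-old ddY mice. The ratio is brain uptake (%ID/g) at 2 min divided by brain uptake at 60 min, from groups of 5 animals.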
# Brain [33] = test: Biodistribution in ddY mouse brain at 13.2 to 20.6 kBq, iv measured at 2 mins by gamma counting analysis; type: ADME, organism-based; conditions: in vivo; method in brief: as §1
# Stomach [34] = test: Biodistribution in ddY mouse stomach at 13.2 to 20.6 kBq, iv measured per organ at 2 mins by gamma counting analysis; type: ADME, organism-based; conditions: in vivo; method in brief: as §2
# Heart [35] = test: Biodistribution in ddY mouse heart at 13.2 to 20.6 kBq, iv measured at 2 mins by gamma counting analysis; type: ADME, organism-based; conditions: in vivo; method in brief: as §1
# Lung [36] = test: Biodistribution in ddY mouse lung at 13.2 to 20.6 kBq, iv measured at 2 mins by gamma counting analysis; type: ADME, organism-based; conditions: in vivo; method in brief: as §1
# Pancreas [37] = test: Biodistribution in ddY mouse pancreas at 13.2 to 20.6 kBq, iv measured at 2 mins by gamma counting analysis; type: ADME, organism-based; conditions: in vivo; method in brief: as §1
# Spleen [38] = test: Biodistribution in ddY mouse spleen at 13.2 to 20.6 kBq, iv measured at 2 mins by gamma counting analysis; type: ADME, organism-based; conditions: in vivo; method in brief: as §1
# Intestine [39] = test: Biodistribution in ddY mouse intestine at 13.2 to 20.6 kBq, iv measured at 2 mins by gamma counting analysis; type: ADME, organism-based; conditions: in vivo; method in brief: as §1
# Kidney [40] = test: Biodistribution in ddY mouse kidney at 13.2 to 20.6 kBq, iv measured at 2 mins by gamma counting analysis; type: ADME, organism-based; conditions: in vivo; method in brief: as §1
# Blood [41] = test: Biodistribution in ddY mouse blood at 13.2 to 20.6 kBq, iv measured at 2 mins by gamma counting analysis; type: ADME, organism-based; conditions: in vivo; method in brief: as §1
# Liver [42] = test: Biodistribution in ddY mouse liver at 13.2 to 20.6 kBq, iv measured at 2 mins by gamma counting analysis; type: ADME, organism-based; conditions: in vivo; method in brief: as §1
compound,measurement,setting,value
Nc1ccc(/C=C/c2nc3ccc([125I])cc3[nH]2)cc1,Drug uptake,Intestine [1],27.4 % ID/g
same,Drug uptake,Spleen [2],2.46 % ID/g
same,Drug uptake,Pancreas [3],1.43 % ID/g
same,Drug uptake,Heart [4],1.13 % ID/g
same,Drug uptake,Lung [5],1.44 % ID/g
same,Drug uptake,Stomach [6],4.37 %ID
same,Drug uptake,Brain [7],0.12 % ID/g
same,Drug uptake,Blood [8],1.24 % ID/g
same,Drug uptake,Liver [9],29.9 % ID/g
same,Drug uptake,Kidney [10],5.04 % ID/g
same,Drug uptake,Intestine [11],13.7 % ID/g
same,Drug uptake,Spleen [12],4.87 % ID/g
same,Drug uptake,Pancreas [13],1.93 % ID/g
same,Drug uptake,Heart [14],2.84 % ID/g
same,Drug uptake,Lung [15],3.55 % ID/g
same,Drug uptake,Stomach [16],4.13 %ID
same,Drug uptake,Brain [17],1.4 % ID/g
same,Drug uptake,Blood [18],2.72 % ID/g
same,Drug uptake,Liver [19],19.3 % ID/g
same,Drug uptake,Kidney [20],2.54 % ID/g
same,Drug uptake,Intestine [21],22.1 % ID/g
same,Drug uptake,Spleen [22],2.71 % ID/g
same,Drug uptake,Pancreas [23],0.69 % ID/g
same,Drug uptake,Heart [24],1.48 % ID/g
same,Drug uptake,Lung [25],1.62 % ID/g
same,Drug uptake,Stomach [26],3.6 %ID
same,Drug uptake,Brain [27],0.26 % ID/g
same,Drug uptake,Blood [28],1.57 % ID/g
same,Drug uptake,Liver [29],15.6 % ID/g
same,Drug uptake,Kidney [30],3.25 % ID/g
same,logP at 2 min,[31],1.88
same,Ratio,Brain [32],26.7
same,Drug uptake,Brain [33],3.2 % ID/g
same,Drug uptake,Stomach [34],1.7 %ID
same,Drug uptake,Heart [35],8.31 % ID/g
same,Drug uptake,Lung [36],9.09 % ID/g
same,Drug uptake,Pancreas [37],4.99 % ID/g
same,Drug uptake,Spleen [38],5.5 % ID/g
same,Drug uptake,Intestine [39],4.09 % ID/g
same,Drug uptake,Kidney [40],10.6 % ID/g
same,Drug uptake,Blood [41],5.94 % ID/g
same,Drug uptake,Liver [42],29.4 % ID/g
